# Measurements published in ChEMBL document CHEMBL1156077, “Piperazinyl-glutamate-pyrimidines as potent P2Y12 antagonists for inhibition of platelet aggregation” (Bioorg Med Chem Lett, 2009).
# The source made the active and inactive calls. The calls are words filed in the database; no cut-off is given here.
# Legend:
# [1] = Selectivity for human P2Y12 receptor over P2Y1
# P2Y purinoceptor 12 [2] = molecular target: T1, P2Y purinoceptor 12 (Homo sapiens, UniProt Q9H244); experiment: Binding affinity at human recombinant P2Y12 receptor expressed in CHO cells by radioligand binding assay in presence of 0.4% human serum albumin; format: cell-based
# T1 sequence (Q9H244 whole entry): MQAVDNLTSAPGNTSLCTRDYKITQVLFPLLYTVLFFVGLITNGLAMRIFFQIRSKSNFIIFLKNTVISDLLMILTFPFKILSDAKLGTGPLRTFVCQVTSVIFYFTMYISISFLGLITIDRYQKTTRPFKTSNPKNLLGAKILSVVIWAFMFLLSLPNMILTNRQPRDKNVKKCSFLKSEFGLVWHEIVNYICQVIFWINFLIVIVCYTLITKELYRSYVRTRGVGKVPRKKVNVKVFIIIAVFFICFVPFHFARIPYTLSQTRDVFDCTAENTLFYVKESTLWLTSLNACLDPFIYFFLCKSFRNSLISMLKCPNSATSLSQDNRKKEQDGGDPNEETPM
# In short: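 Membranes from CHO cells transfected with a synthetic human P2Y12 gene, with 0.4% human serum albumin added to the binding buffer (50 mM Tris, 100 mM NaCl, 1 mM EDTA). Seven-point threefold dilutions were run in triplicate, 1 h at room temperature, then filtered. Ki from IC50 by Cheng-Prusoff.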
# [3] = Selectivity for human P2Y12 receptor over P2Y13
# P2Y purinoceptor 12 [4] = molecular target: T1, P2Y purinoceptor 12; experiment: Binding affinity at human recombinant P2Y12 receptor expressed in CHO cells by radioligand binding assay; format: cell-based
# In short: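 Washed membranes from CHO cells transfected with synthetic human P2Y12 gene. Compounds as 7-point threefold dilutions, triplicate, 1 h at room temperature. Nonspecific binding defined with 300 nM 2-MeSADP. Filtered, washed with ice-cold Tris pH 7.4. Single-site fit; IC50 converted to Ki by Cheng–Prusoff, geometric mean of n≥2.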
# [5] = Volume of distribution at steady state in Sprague-Dawley rat at 2 mg/kg, iv and 5 mg/kg, po; format: ADME, organism-based; details: in vivo, read-out: Vdss
# Liver microsomes [6] = experiment: Metabolic stability in rat liver microsomes assessed as compound remaining; format: ADME, Microsome
# In short: (§1)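 Compounds incubated 30 min with human or rat liver microsomes; percent of parent compound remaining measured.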
# CYP2D6 = CYP2D6 (Homo sapiens, UniProt P10635); experiment: Inhibition of CYP2D6 at 3 uM after 30 mins; format: ADME
# Sequence of CYP2D6 (P10635 whole entry, canonical isoform): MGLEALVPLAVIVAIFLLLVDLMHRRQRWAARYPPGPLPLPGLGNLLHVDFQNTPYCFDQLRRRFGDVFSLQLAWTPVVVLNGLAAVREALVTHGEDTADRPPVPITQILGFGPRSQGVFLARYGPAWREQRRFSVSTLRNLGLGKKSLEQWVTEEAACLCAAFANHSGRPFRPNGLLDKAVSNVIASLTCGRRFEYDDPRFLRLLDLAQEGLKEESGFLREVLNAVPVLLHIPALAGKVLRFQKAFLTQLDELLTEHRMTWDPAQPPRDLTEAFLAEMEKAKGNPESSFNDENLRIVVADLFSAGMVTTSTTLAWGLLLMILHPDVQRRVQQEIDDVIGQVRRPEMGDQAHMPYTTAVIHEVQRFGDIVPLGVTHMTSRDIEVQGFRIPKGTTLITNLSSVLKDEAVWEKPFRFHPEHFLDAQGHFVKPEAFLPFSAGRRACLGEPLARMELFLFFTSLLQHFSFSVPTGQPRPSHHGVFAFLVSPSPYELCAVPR
# In short: (§2)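 Each CYP isoform assayed separately at a single 3 µM compound concentration in duplicate, with at least one isoform-specific positive control inhibitor. Incubation 30 min at 37 °C; end-point measurement gives percent inhibition.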
# P2Y purinoceptor 12 [7] = molecular target: T1, P2Y purinoceptor 12; experiment: Ratio of compound IC50 to thienopyrimidine IC50 for P2Y12 receptor in human platelet rich plasma assessed as inhibition of ADP-induced platelet aggregation by light transmission aggregometry
# In short: (§3)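 Human platelet-rich plasma was pre-incubated 5 min at 37 °C with compound across seven concentrations (10 down to 0.156). Aggregation was started with ADP (20, final) and followed by light transmission at 626 nm for 15 min at 37 °C. Duplicate concentration-response data were read at the 15-min end-point. IC50 was divided by the IC50 of the thienopyrimidine reference run on the same plate.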
# P2Y purinoceptor 12 [8] = molecular target: T1, P2Y purinoceptor 12; experiment: Ratio of compound IC50 to AZD-6140 IC50 for P2Y12 receptor in human platelet rich plasma assessed as inhibition of ADP-induced platelet aggregation by light transmission aggregometry
# In short: as §3, with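 “AZD-6140” for “the thienopyrimidine reference”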
# CYP2C9 = CYP2C9 (Homo sapiens, UniProt P11712); experiment: Inhibition of CYP2C9 at 3 uM after 30 mins; format: ADME; in short: as §2
# Sequence of CYP2C9 (P11712 whole entry): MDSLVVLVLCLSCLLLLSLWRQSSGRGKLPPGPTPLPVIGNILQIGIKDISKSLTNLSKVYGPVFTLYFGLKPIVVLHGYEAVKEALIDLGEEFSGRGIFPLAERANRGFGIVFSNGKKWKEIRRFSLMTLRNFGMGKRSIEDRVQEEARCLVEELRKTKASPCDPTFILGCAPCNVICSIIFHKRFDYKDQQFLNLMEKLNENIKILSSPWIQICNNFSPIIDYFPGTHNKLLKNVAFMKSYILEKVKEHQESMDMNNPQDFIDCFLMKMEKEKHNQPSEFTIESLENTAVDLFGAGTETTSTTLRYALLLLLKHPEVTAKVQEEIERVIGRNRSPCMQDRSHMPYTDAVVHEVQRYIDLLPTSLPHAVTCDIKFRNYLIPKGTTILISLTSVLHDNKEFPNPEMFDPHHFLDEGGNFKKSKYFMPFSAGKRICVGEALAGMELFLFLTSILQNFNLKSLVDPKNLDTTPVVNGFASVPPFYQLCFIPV
# hERG (KCNH2) = hERG (KCNH2) (Homo sapiens, UniProt Q12809); experiment: Displacement of Cy3B-tagged N-desmethyl dofetilide from human ERG expressed in HEK cells at 10 uM after 120 mins; format: cell-based, HEK293; details: HEK cells that express human ERG, probe Cy3B-tagged N-desmethyl dofetilide
# Sequence of hERG (KCNH2) (Q12809 whole entry): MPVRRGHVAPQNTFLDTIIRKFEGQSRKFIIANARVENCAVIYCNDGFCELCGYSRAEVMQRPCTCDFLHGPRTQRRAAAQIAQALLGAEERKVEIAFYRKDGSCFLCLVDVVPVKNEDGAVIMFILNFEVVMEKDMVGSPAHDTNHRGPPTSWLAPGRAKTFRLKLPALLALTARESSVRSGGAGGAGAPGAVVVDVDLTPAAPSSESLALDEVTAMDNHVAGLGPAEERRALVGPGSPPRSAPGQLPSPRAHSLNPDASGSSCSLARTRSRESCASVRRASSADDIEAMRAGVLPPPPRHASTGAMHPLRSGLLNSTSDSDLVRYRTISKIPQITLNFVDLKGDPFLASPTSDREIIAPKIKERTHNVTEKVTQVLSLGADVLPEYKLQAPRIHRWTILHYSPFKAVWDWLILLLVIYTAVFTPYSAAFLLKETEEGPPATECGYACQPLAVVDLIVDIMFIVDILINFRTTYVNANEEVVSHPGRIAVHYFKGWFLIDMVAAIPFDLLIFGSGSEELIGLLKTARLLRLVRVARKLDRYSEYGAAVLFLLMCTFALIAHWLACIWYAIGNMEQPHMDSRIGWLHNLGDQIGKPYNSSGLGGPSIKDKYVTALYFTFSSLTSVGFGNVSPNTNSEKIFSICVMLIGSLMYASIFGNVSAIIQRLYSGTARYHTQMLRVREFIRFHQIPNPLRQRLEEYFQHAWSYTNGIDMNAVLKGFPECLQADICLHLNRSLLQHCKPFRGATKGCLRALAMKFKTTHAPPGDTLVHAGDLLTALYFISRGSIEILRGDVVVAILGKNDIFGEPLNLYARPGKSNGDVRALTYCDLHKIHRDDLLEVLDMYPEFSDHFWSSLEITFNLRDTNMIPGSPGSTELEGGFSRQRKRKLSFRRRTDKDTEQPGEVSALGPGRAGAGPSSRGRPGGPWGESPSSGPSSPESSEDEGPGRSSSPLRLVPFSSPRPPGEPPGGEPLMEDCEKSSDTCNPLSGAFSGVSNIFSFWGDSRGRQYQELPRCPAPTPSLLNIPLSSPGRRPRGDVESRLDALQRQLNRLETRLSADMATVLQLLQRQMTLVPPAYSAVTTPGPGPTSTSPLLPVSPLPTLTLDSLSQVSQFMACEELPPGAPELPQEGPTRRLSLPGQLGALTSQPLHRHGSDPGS
# In short: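 Fluorescence polarization competition assay with HEK-hERG membrane homogenates and Cy3B-tagged N-desmethyl dofetilide tracer. Compound tested at a single 10 µM concentration, 120 min incubation, end-point read for percent inhibition.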
# [9] = Effective half life in Sprague-Dawley rat at 2 mg/kg, iv and 5 mg/kg, po; format: ADME, organism-based; details: in vivo
# [10] = Clearance in Sprague-Dawley rat at 2 mg/kg, iv and 5 mg/kg, po; format: ADME, organism-based; details: in vivo
# CYP1A2 = molecular target: T2, CYP1A2 (Homo sapiens, UniProt P05177); experiment: Inhibition of CYP1A2 at 3 uM after 30 mins; format: ADME; in short: as §2
# T2 sequence (P05177 whole entry): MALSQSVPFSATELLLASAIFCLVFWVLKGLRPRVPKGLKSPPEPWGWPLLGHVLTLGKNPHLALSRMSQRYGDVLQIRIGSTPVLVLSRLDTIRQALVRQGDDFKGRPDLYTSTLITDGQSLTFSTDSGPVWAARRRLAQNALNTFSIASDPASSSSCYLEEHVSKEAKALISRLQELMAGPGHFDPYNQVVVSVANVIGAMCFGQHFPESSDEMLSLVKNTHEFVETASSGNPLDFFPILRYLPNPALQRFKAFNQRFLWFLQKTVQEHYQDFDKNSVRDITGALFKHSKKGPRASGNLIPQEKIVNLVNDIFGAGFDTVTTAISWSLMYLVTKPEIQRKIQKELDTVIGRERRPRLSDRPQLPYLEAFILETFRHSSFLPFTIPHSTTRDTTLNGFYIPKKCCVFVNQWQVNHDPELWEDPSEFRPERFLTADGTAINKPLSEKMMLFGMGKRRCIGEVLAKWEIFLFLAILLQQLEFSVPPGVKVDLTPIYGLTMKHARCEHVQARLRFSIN
# CYP3A4 = CYP3A4 (Homo sapiens, UniProt P08684); experiment: Inhibition of CYP3A4 at 3 uM after 30 mins; format: ADME; in short: as §2
# Sequence of CYP3A4 (P08684 whole entry): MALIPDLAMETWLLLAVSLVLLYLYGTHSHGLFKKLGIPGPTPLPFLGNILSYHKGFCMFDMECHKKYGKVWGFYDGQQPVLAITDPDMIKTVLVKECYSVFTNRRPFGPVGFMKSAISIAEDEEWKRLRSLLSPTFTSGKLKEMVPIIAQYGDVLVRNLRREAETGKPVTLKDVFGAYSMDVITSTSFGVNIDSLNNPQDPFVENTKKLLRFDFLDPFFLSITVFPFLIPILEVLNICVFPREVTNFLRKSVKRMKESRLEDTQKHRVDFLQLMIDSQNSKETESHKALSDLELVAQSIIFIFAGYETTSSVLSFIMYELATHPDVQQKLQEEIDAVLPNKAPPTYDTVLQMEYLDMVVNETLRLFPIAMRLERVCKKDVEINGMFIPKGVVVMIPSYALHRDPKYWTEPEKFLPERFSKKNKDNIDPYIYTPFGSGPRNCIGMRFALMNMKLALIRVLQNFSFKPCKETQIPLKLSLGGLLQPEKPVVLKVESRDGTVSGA
# Liver microsomes [11] = experiment: Metabolic stability in human liver microsomes assessed as compound remaining; format: ADME, Microsome; in short: as §1
# [12] = Oral bioavailability in Sprague-Dawley rat at 5 mg/kg; format: ADME, organism-based; details: in vivo
fold change (FC) [1],Activity (P2Y purinoceptor 12 [2]),fold change (FC) [3],Ki (P2Y purinoceptor 12 [4]) [nM],Vd [5] [L/kg],Stability (Liver microsomes [6]) [%],"inhibition at 0.5 h, 3 µM (CYP2D6) [%]",Ratio IC50 (P2Y purinoceptor 12 [7]),Ratio IC50 (P2Y purinoceptor 12 [8]),"inhibition at 0.5 h, 3 µM (CYP2C9) [%]",half-life [9] [min],clearance [10] [mL/min/kg],"inhibition at 0.5 h, 3 µM (CYP1A2) [%]","inhibition at 0.5 h, 3 µM (CYP3A4) [%]",Stability (Liver microsomes [11]) [%],bioavailability [12] [%],Structure (SMILES),"inhibition at 2 h, 10 µM (hERG (KCNH2)) [%]"
> 340,inactive,> 340,70,–,–,–,–,–,–,–,–,–,–,–,–,CCCCCOC(=O)N1CCN(C(=O)[C@H](CCC(=O)O)NC(=O)c2cc(SC3CCCCC3)nc(-c3ccccc3)n2)CC1,–
> 340,inactive,> 340,42,–,–,–,–,–,–,–,–,–,–,–,–,CCCCCOC(=O)N1CCN(C(=O)[C@H](CCC(=O)O)NC(=O)c2cc(SC(C)(C)C)nc(-c3ccccc3)n2)CC1,–
> 340,inactive,> 340,17,–,–,–,–,–,–,–,–,–,–,–,–,CCCCCOC(=O)N1CCN(C(=O)[C@H](CCC(=O)O)NC(=O)c2cc(SC3CCCC3)nc(-c3ccccc3)n2)CC1,–
> 340,–,> 340,1.2,2,> 80,< 25,0.1,0.7,< 25,42,31,< 25,< 25,> 80,2,CCCCCOC(=O)N1CCN(C(=O)[C@H](CCC(=O)O)NC(=O)c2cc(N3CCC(CNC)CC3)nc(-c3ccccc3)n2)CC1,< 25
> 340,–,> 340,0.46,0.2,> 80,< 25,0.06,0.4,< 25,48,2,< 25,< 25,> 80,13,CCCCCOC(=O)N1CCN(C(=O)[C@H](CCC(=O)O)NC(=O)c2cc(N3CCC(C(=O)N4CCCC4)CC3)nc(-c3ccccc3)n2)CC1,< 25
> 340,–,> 340,8.4,1.1,> 80,< 25,0.4,2.8,< 25,54,14,< 25,< 25,> 80,61,CCCCCOC(=O)N1CCN(C(=O)[C@H](CCC(=O)O)NC(=O)c2cc(N3CCC(COC)CC3)nc(-c3ccccc3)n2)CC1,< 25
> 340,–,> 340,0.4,7.7,> 80,< 25,0.1,0.7,< 25,18,98,< 25,< 25,> 80,1,CCCCCOC(=O)N1CCN(C(=O)[C@H](CCC(=O)O)NC(=O)c2cc(N3CCC(CN4CCCC4)CC3)nc(-c3ccccc3)n2)CC1,< 25
> 340,–,> 340,0.6,0.2,> 80,< 25,0.2,1.5,< 25,18,8,< 25,< 25,> 80,8,CCCCCOC(=O)N1CCN(C(=O)[C@H](CCC(=O)O)NC(=O)c2cc(N3CCC(C(=O)NCC)CC3)nc(-c3ccccc3)n2)CC1,< 25
> 340,inactive,> 340,4.5,–,–,–,–,–,–,–,–,–,–,–,–,CCCCCOC(=O)N1CCN(C(=O)[C@H](CCC(=O)O)NC(=O)c2cc(SCCO)nc(-c3ccccc3)n2)CC1,–
> 340,–,> 340,0.38,0.3,> 80,< 25,0.1,0.6,< 25,6,16,< 25,< 25,> 80,7,CCCCOC(=O)N1CCN(C(=O)[C@H](CCC(=O)O)NC(=O)c2cc(N3CCC(C(=O)NCC)CC3)nc(-c3ccccc3)n2)CC1,< 25
> 340,–,> 340,1.5,0.21,> 80,< 25,0.1,0.6,< 25,24,6,< 25,< 25,> 80,38,CCCCCOC(=O)N1CCN(C(=O)[C@H](CCC(=O)O)NC(=O)c2cc(N3CCC(C(=O)N(CC)CC)CC3)nc(-c3ccccc3)n2)CC1,< 25
> 340,inactive,> 340,22,–,–,–,–,–,–,–,–,–,–,–,–,CCCCCOC(=O)N1CCN(C(=O)[C@H](CCC(=O)O)NC(=O)c2cc(SCC(F)(F)F)nc(-c3ccccc3)n2)CC1,–
